The record followed here is ChEMBL document CHEMBL1144494, “Synthesis of diverse analogues of Oenostacin and their antibacterial activities” (Bioorg Med Chem, 2007).

The subject of test [1] is Staphylococcus aureus. Kind of test: Antibacterial activity against Staphylococcus aureus. Format: functional, organism-based. An outline of the steps:
(§1)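 Twofold serial broth dilution in nutrient broth across eight tubes, with broth alone as control. Each tube received 10 µl of diluted log-phase culture at a titre of 10^4 cfu/ml. Incubation at 37 °C, with growth read by turbidity. EC50 values are means of three experiments run in triplicate.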

In test [2] the test system is Staphylococcus epidermidis. Briefly: Antibacterial activity against Staphylococcus epidermidis. It counts as functional, organism-based. An outline of the steps:
as §1

A value given as a limit tells only on which side of the number the result lay.

One may read the EC50 as the concentration at which the effect is half-maximal. High values mean lower potency in that assay, low ones higher potency in that assay.

As to `Cc1cc(O)c(C=O)c(O)c1`, the 50% effective concentration (EC50) in test [1] and in test [2] was 1640 nM throughout.

Consider `COc1cc(O)cc(C(=O)O)c1C=O`, for which the concentration for a half-maximal effect (EC50) is more than 5000 nM in test [1] and 2550 nM in test [2].

On to `O=C(O)CCCC(=O)c1ccc(O)c(O)c1O`, for which the EC50 in test [1] is 2080 nM; in test [2], 1040 nM.

In the case of `COC(=O)c1cc(O)cc(OC)c1C=O`, the EC50 in test [1] is 4760 nM; in test [2], 2380 nM.

As to `O=Cc1c(O)cc(O)cc1C(=O)O`, the EC50 was more than 5000 nM in test [1] and 1370 nM in test [2].

`O=C(O)/C=C/c1cc(O)c(O)c(O)c1`: the 50% effective concentration (EC50) in test [1] is 1260 nM; in test [2], 630 nM.

On to `CC(=O)c1cc(O)c(O)c(O)c1`, for which the EC50 in test [1] is 2960 nM; in test [2], 1480 nM.

With `O=C(O)c1cc(O)cc(O)c1CO`, the EC50 in test [1] and in test [2] was 670 nM each time.

Turning to `O=C(O)/C=C/c1ccc(O)c(O)c1` [CAFFEIC ACID], the EC50 in test [1] and in test [2] was 2780 nM throughout.

Regarding `COC(=O)CC/C=C/c1c(O)cc(C(=O)O)cc1O` [OENOSTACIN], the EC50 in test [1] and in test [2] was 120 nM throughout.

As to `Cc1cc(O)cc(O)c1` [ORCINOL], the EC50 in test [1] and in test [2] was 4030 nM in each case.

As to `Oc1cccc(O)c1O` [PYROGALLOL], the EC50 in test [1] is 490 nM; in test [2], 990 nM.
